Assay results: ChEMBL document CHEMBL3351584, “Binding mode and potency of N-indolyloxopyridinyl-4-aminopropanyl-based inhibitors targeting Trypanosoma cruzi CYP51” (J Med Chem, 2014)

Columns and labels:
Format in all cases: ADME, organism-based
[1] = Tmax in Swiss Webster mouse at 25 mg/kg, po administered as single dose by LC-MS/MS method; set-up: dose 25 mg/kg, route oral; details: in vivo
How it was run: (§1)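 Eight-week-old female Swiss Webster mice (n = 3 per compound) given one oral gavage dose of 25 mg/kg, formulated at 5 mg/mL in 20% Kolliphor/80% water. Plasma sampled at about 0.25, 0.5, 1, 2, 4, 6, 8, 12 and 24 h, precipitated with 5× v/v acetonitrile, filtered 0.2 μm and quantified by LC–MS/MS. Parameters calculated from plasma concentration–time curves, averaged over three mice.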

[2] = Cmax in Swiss Webster mouse at 25 mg/kg, po administered as single dose by LC-MS/MS method; set-up: dose 25 mg/kg, route oral; details: in vivo; how it was run: as §1
[3] = AUClast in Swiss Webster mouse at 25 mg/kg, po administered as single dose by LC-MS/MS method; set-up: dose 25 mg/kg, route oral, time 0 - last; details: plasma; how it was run: as §1
Mus musculus = test: Volume of distribution in Swiss Webster mouse at 25 mg/kg, po administered as single dose by LC-MS/MS method; set-up: dose 25 mg/kg, route oral; details: in vivo; how it was run: as §1
Homo sapiens = species on record: Homo sapiens; test: Volume of distribution in human; details: in vivo

Structure (SMILES): Cc1ccc(Cl)cc1N1CCN(c2ccc(C(=O)N[C@H](Cc3c[nH]c4ccccc34)C(=O)Nc3ccncc3)c(F)c2)CC1
- Tmax [1]: 3.33 h
- Cmax [2]: 1800 nM
- AUC(0-t) [3]: 19 µM·h
- Vd (Mus musculus): 3.44 L/kg

Structure (SMILES): O=C(N[C@H](Cc1c[nH]c2ccccc12)C(=O)Nc1ccncc1)c1ccc(N2CCN(c3cc(Cl)cc(Cl)c3)CC2)cc1F
- Tmax [1]: 4.67 h
- Cmax [2]: 1850 nM
- AUC(0-t) [3]: 22.5 µM·h
- Vd (Mus musculus): 3.97 L/kg

Structure (SMILES): CC[C@@H]([C@H](C)O)n1ncn(-c2ccc(N3CCN(c4ccc(OC[C@@H]5CO[C@@](Cn6cncn6)(c6ccc(F)cc6F)C5)cc4)CC3)cc2)c1=O [POSACONAZOLE]
- Vd (Homo sapiens): 5 L/kg
